Data taken from ChEMBL document CHEMBL4257556, “Novel 1,3,4-thiadiazole-chalcone hybrids containing catechol moiety: synthesis, antioxidant activity, cytotoxicity and DNA interaction studies” (Medchemcomm, 2018).
Calls of active or inactive are those of the source. The rule behind the calls is not given here.

Columns and labels:
HeLa [1] = test: Antioxidant activity in human HeLa cells assessed as decrease in reactive oxygen species at 10 uM after 24 hrs by dichlorofluorescein dye-based flow cytometric method; format: functional, cell-based
Outline: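 HeLa cells pretreated 24 h with 10 μM compound, washed, loaded with 30 μM DCFH-DA in PBS 45 min at 37 °C. One portion read directly (endogenous ROS); other portion exposed to 10 mM H2O2 30 min at 37 °C. DCF green fluorescence by flow cytometry, 20 000 events per sample; mean ± SD of two independent experiments.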

HeLa [2] = test: Cytotoxicity against human HeLa cells assessed as decrease in cell survival after 72 hrs by MTT assay; format: functional, cell-based
Outline: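 HeLa (2000/well), A549 and MRC-5 (5000/well) seeded 20 h before treatment; HL-60 (7000/well) 2 h before. Five concentrations (6.25–100 μM or 3.125–50 μM) from 5 mM DMSO stocks, final DMSO ≤1%, 72 h; survival by MTT. Cisplatin positive control; three independent experiments in triplicate.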

HeLa [3] = test: Cell cycle arrest in human HeLa cells assessed as accumulation at G2/M phase at IC50 after 24 hrs by propidium iodide staining-based flow cytometric method; format: functional
Outline: (§1)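 HeLa cells treated 24 h at IC50 or 2×IC50 (from 72 h assay), fixed in 70% ethanol, stored at –20 °C ≥1 week, RNase A 30 min 37 °C, propidium iodide stained; flow cytometry, 10 000 gated events. Mean ± SD of three independent experiments; one-way ANOVA with Dunnett's post-test, p < 0.05.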

HeLa [4] = test: Cell cycle arrest in human HeLa cells assessed as decrease in cell levels at G1 phase at IC50 after 24 hrs by propidium iodide staining-based flow cytometric method; format: functional; outline: as §1
HeLa [5] = test: Cell cycle arrest in human HeLa cells assessed as accumulation at sub-G1 phase at 2 times IC50 after 24 hrs in presence of caspase-3 inhibitor Z-DEVD-FMK by propidium iodide-staining based flow cytometric method; format: functional
Outline: (§2)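 HeLa cells pretreated 2 h with 40 μM peptide caspase inhibitor (Z-DEVD-FMK caspase-3, Z-IETD-FMK caspase-8 or Z-LEHD-FMK caspase-9), then exposed to 2×IC50 compound; subG1 fraction by propidium iodide flow cytometry, compared with samples lacking inhibitor.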

HeLa [6] = test: Cell cycle arrest in human HeLa cells assessed as accumulation at sub-G1 phase at 2 times IC50 after 24 hrs in presence of caspase-8 inhibitor Z-IETD-FMK by propidium iodide-staining based flow cytometric method; format: functional; outline: as §2
HeLa [7] = test: Downregulation of TIMP3 gene expression in human HeLa cells at 10 uM after 24 hrs by RT-qPCR method; format: functional, cell-based
Calf thymus DNA [8] = test: Binding affinity to calf thymus DNA after 90 mins by spectroscopic titration method; format: nucleic-acid assay; conditions: Bos taurus
Outline: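 Compound fixed at 40 μM titrated with CT-DNA (2.2–13 × 10–5 M) in 40 mM bicarbonate pH 8.4 after 90 min at 37 °C; absorbance at 259 nm per DNA level. Kb from slope/intercept ratio of [DNA]/(εa–εf) versus [DNA] plot; triplicate assays.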

Calf thymus DNA [9] = test: Displacement of Hoechst 33258 from calf thymus DNA assessed as fluorescence intensity of compound-DNA complex at 22 uM by fluorescence spectrophotometric analysis relative to control; format: nucleic-acid assay; conditions: Bos taurus
Outline: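 CT-DNA 100 μM (per phosphate) in 40 mM bicarbonate pH 8.4 pretreated 20 min with Hoechst 33258 (28 μM final), then compound added stepwise. Excitation 350 nm, emission 390–550 nm, read at 444 nm, 10 nm slits; H–DNA as control. Quenching constant K by Stern–Volmer, I0/I versus r = [compound]/[DNA]; triplicate.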

DNA = test: Reversal of Fe2+-induced Escherichia coli pUC19 DNA cleavage at 1:1 compound to Fe2+ mole ratio after 90 mins by agarose gel electrophoresis method; format: functional
Outline: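 Compound (4 μL of 2 mM) preincubated with FeSO4 (1 or 2 μL of 8 mM; compound:Fe 1:1 or 1:2) in bicarbonate buffer 60 min at 37 °C, then pUC19 added for another 90 min; products resolved on 1% agarose gel, ethidium bromide stained.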

**Q.** Which Activity (HeLa [1]) does the source give for `Cc1cccc(C(=O)/C=C/c2ccc(C(=O)Nc3nnc(-c4ccc(O)c(O)c4)s3)cc2)c1` here?
**A.** The Activity was “Active”.

**Q.** What about the IC50 (HeLa [2]) of the same compound?
**A.** Its IC50 is 9.63 µM.

**Q.** And the Activity (HeLa [3])?
**A.** The Activity was “Active”.

**Q.** What about the Activity (HeLa [4]) of the same compound?
**A.** The Activity was “Active”.

**Q.** What about the Activity (HeLa [5]) of the same compound?
**A.** The Activity was “inactive”.

**Q.** What about the Activity (HeLa [6]) of the same compound?
**A.** Its Activity is “inactive”.

**Q.** What about the Activity (HeLa [7]) of the same compound?
**A.** The Activity was “Active”.

**Q.** What about the Kb (Calf thymus DNA [8]) of the same compound?
**A.** Its Kb is 0.74 ×10³ /M.

**Q.** What about the Activity (Calf thymus DNA [9]) of the same compound?
**A.** The Activity was 60%.

**Q.** What about the Activity (DNA) of the same compound?
**A.** The Activity was “Active”.
